Assay results from ChEMBL document CHEMBL1158773, “Cinnamylphenols from Phyllodium pulchellum” (J Nat Prod, 2005).
pIC50: −log10 of the molar value.

How the values were obtained:
KB = experiment: Cytotoxicity against human KB cells by MTT assay; assay type: functional, cell-based
Method in brief: (§1)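 HepG2 (hepatoma line HA22T) and KB (epidermoid carcinoma, CCRC 60017) cells seeded at (1-1.5) × 10^4/mL and incubated overnight at 37 °C in 5% CO₂. On day 3, MTT (5 mg/mL solution) was added for 4 h, then formazan was dissolved in DMSO and read spectrophotometrically.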

HepG2 = experiment: Cytotoxicity against human HepG2 cells by MTT assay; assay type: functional, cell-based; method in brief: as §1

Structure (SMILES)	pIC50 (KB)	pIC50 (HepG2)
COc1c(O)ccc(C=O)c1OC	< 4.00	< 4.00
CC1(C)C=Cc2c(cc(O)c3c(=O)c(O)c(-c4ccc(O)cc4)oc23)O1 [CITRUSINOL]	4.37	4.36
COc1c(O)ccc(/C=C\Cc2ccc(O)cc2)c1OC [PULCHELSTYRENE A]	< 4.00	< 4.00
COc1cc(C/C=C\c2ccc(O)c(OC)c2OC)ccc1O [PULCHELSTYRENE B]	4.25	< 4.00
COc1cc(C/C=C/c2ccc(OC)c(O)c2OC)ccc1O [PULCHELSTYRENE C]	4.40	< 4.00
COc1cc2c(c(OC)c1O)C=CCC21C=CC(=O)C=C1 [PULCHELSTYRENE D]	< 4.00	< 4.00
CC1(C)C=Cc2c(cc(O)c3c2O[C@H](c2ccc(O)cc2)[C@@H](O)C3=O)O1 [YUKOVANOL]	< 4.00	< 4.00
